Assay outcomes from PubChem BioAssay.
A selection: hits, their analogues and other compounds. The true share with any hit is near 9.5%.
HEK293 NFkB inh: inhibitors of PMA/ionomycin-induced NF-kB reporter, primary screen, antigen receptor NF-kB inhibitor project, cell-based, HEK-293 luciferase reporter, luminescence; HEK-293 NF-kB luciferase reporter; inhibition, % at 3 µM; 62,000 tested, 0.21% active; AID 465, 2006;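 active means inhibition above the mean of all tested compounds plus 3 SD, cut at about 40% in these data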;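 further: 0% = stimulated DMSO wells and 100% = 10 µM reference inhibitor 5653914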
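Material: HEK-293 cells with stable firefly luciferase reporter driven by four HIV NF-kB elements / Also added: PMA plus ionomycin mix as NF-kB-activating stimulus / Compound dosing: 3 µM once, 0.30% DMSO / Times: 1 h pretreatment, 16 h stimulation, 37 °C / Signal: luminescence / Evaluation: per-plate % inhibition versus controls / Benchmarks: DMSO and 10 µM reference inhibitor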
mHtt clearance: clearance of mutant huntingtin inclusions, primary screen, imaging, HeLa Exon1htt(103Q)mCFP, confocal imaging; aggregate imaging; zero = plate's median compound well; inhibition, % at 1.5 µM; 47,000 tested, 0.42% active; AID 853, 2007;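 active means inhibition of aggregate fluorescence above about 70%, also judged a hit by eye on the cell image, limit read from the data, passing the limit was not always enough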;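 further: cells exposed to compound for three days before fixation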
Jurkat tox 60K: cytotoxicity toward Jurkat T cells, primary screen, cytotoxicity control, cell-based, Jurkat E6.1, 60K MLSMR library. 56,000 tested, 1.2% active. Jurkat E6.1 viability, ATP luminescence, 48 h. AID 463, 2006. inhibition, % at 4 µM;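 active means inhibition above the mean inhibition of all tested compounds plus 3 SD, cut at about 28% in these data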
D1 allo mod: D1 CRE-luciferase signal change, two-sided – cell-based, HEK293 D1, dopamine EC30, D1 allosteric modulator project, primary screen. 58,000 tested, 5.9% active. B-score at 10 µM. dopamine EC30 potentiation; actives deviate in either direction. D(1A) dopamine receptor (Homo sapiens), P21728;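 active means luminescence count or its row- and column-corrected plate score outside the 99.7% band of the plate's sample wells, on either side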
M1 agonist: M1 muscarinic receptor agonists, primary screen, CHO-M1 cells, Fluo-4 calcium, agonist mode | AID 626, 2007 | Muscarinic acetylcholine receptor M1 | B-score at 10 µM | 64,000 tested, 3% active | Fluo-4 calcium fluorescence; active compounds read high;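 active means fluorescence rise, raw or as B-score row- and column-corrected plate score, outside the 99.7% band of its plate's samples, either direction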
M1 antagonist: antagonists of rat M1 muscarinic receptor; Muscarinic acetylcholine receptor M1 (Rattus norvegicus), P08482; CHO-M1 cells, Fluo-4 calcium, ACh EC80 antagonist mode; active compounds read low; B-score at 10 µM; 64,000 tested, 3.4% active;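 active means calcium fluorescence response, raw or row-and-column corrected B-score, differing from the plate sample mean either way at a set confidence level, mostly lower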
Target sequence (P08482 whole entry, looked up): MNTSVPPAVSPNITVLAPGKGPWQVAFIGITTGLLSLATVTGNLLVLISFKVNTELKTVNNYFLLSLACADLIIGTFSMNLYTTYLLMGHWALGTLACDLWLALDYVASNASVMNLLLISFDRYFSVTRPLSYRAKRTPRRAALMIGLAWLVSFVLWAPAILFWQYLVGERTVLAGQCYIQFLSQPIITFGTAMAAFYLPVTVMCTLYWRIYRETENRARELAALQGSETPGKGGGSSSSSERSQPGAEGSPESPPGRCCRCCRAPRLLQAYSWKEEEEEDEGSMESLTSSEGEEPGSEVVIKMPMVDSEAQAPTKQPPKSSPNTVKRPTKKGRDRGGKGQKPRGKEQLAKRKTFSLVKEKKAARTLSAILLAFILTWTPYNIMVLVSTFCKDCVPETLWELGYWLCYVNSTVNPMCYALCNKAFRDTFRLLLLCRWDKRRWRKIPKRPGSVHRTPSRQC
M1 antag conf: rat M1 muscarinic receptor antagonists, confirmation, CHO cells, Fluo-4 calcium, duplicate. shares compounds with M1 antagonist. ACh EC80 antagonism; active compounds read low. calcium response (max-min fluorescence) at 10 µM. 1,700 tested, 43% active. AID 677, 2007;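 active means calcium response below the same-plate mean of wells given acetylcholine alone at its 80%-effect dose, minus 3 SD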;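 further: raw fluorescence intensity difference in arbitrary instrument units and not normalized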
mGluR4 antag: human mGluR4 response to M1 antagonist hits, M1 allosteric modulator project, cell-based, antagonist mode, secondary assay 1 | fluorescence response (max-min) at 10 µM | shares compounds with M1 antagonist | AID 678, 2007 | CHO-mGluR4 calcium flux, Fluo-4 fluorescence, glutamate EC80; active compounds read low | 1,700 tested, 0.9% active;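 active means fluorescence response below the plate's average for near-maximal glutamate wells, less 3 SD of those wells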;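 further: raw unnormalized fluorescence span taken in the window right after glutamate addition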
Numbers without * were called inactive; . = no result shown.

SMILES	HEK293 NFkB inh	mHtt clearance	Jurkat tox 60K	D1 allo mod	M1 agonist	M1 antagonist	M1 antag conf	mGluR4 antag
Cc1ccc(NS(=O)(=O)c2ccc(OCC(=O)Nc3cccc([N+](=O)[O-])c3)c(C)c2)cc1	.	32	.	.	.	.	.	.
COc1ccc(-c2cc(C(F)(F)F)nc(SCCC(=O)N3CCN4CCCC4C3)n2)cc1 (stereo unspecified)	6	48	1	-0.53	0.066	-3.4*	310*	248
OC(COCc1ccc(Cl)cc1)CN1CCN(CC(O)COCc2ccc(Cl)cc2)CC1 (stereo unspecified)	12	.	28	-0.88	0.68	-1.9*	444*	255
N=c1c(C(=O)NCc2ccco2)cc2c(=O)n3ccccc3nc2n1Cc1ccc(Cl)cc1	22	-68	8	-0.56	.	.	.	.
O=C(Cn1cnc2ccccc2c1=O)NC1CCCc2ccccc21 (stereo unspecified)	4	.	-2	-0.1	-1.2	1.4	.	.
S=c1[nH]nc(Cc2ccccc2)n1Cc1ccco1	8	.	12	0.037	0.77	-13*	52*	240
C=CCNC(=O)c1cc(=O)c2ccccc2o1	4	-23	-10	0.28	-0.6	0.69	.	.
CCN(CC)CCN1C(=O)C2C3c4ccccc4C(c4ccccc43)C2C1=O (stereo unspecified)	8	.	5	-0.61	-0.0039	-3.6*	561	271
CCOC(=O)c1ccc(NC(=O)CSc2nnc(COc3ccccc3)n2C)cc1	26	33	0	0.16	0.33	-0.17	.	.
O=C(CSc1nc2cc(Cl)ccc2s1)NC(=O)NCc1ccco1	7	.	-1	0.2	-1.2	-2.1*	629	255
CC(C)(C)c1ccccc1OCC(=O)NCCC(=O)O	-5	.	-2	0.028	-0.73	-2.8*	673	237
CC(C)C(NS(=O)(=O)c1cccc2nsnc12)C(=O)N1CCc2ccccc2C1 (stereo unspecified)	13	25	-1	-0.39	0.39	-0.35	.	.
COc1ccc(Cc2nc3ccc(S(N)(=O)=O)cc3[nH]2)cc1OC	20	-31	1	-0.11	0.42	-2.9*	580	225
CN(C1CCCCC1)S(=O)(=O)c1ccc(-n2cnnn2)cc1	4	-78	0	0.87	0.81	-2.1*	610	243
CCCCCn1c(CN2CCN(C(=O)OCC)CC2)nc2c1c(=O)[nH]c(=O)n2C	8	30	5	-0.082	-0.05	-0.6	.	.
c1ccc(Oc2cccc(NC3=NCCC3)c2)cc1	6	.	-4	0.41	-0.76	-3.5*	393*	265
CC1CCN(C(=O)CSCC(=O)Nc2nc(-c3cccs3)cs2)CC1	7	.	-4	2.5	-0.19	-0.96	.	.
Cc1ccc(S(=O)(=O)N2CCN(c3nc(C)c4c(c3C#N)CC(C)(C)OC4)CC2)cc1	.	.	.	.	-0.34	-0.11	.	.
CC(C)C(C)(C#N)NC(=O)CSc1nnc(C(F)(F)F)n1C (stereo unspecified)	.	26	.	.	.	.	.	.
Cc1ccc(-c2nc(C#N)c(NCc3ccco3)o2)cc1	1	.	8	1.7	-0.014	0.05	.	.
CC1CCc2nc(NC(=O)CN3CCOCC3)sc2C1 (stereo unspecified)	1	36	-1	-0.045	0.92	-4*	666	198
CCOC(=O)N1CCC(N2Cc3cccc(C(=O)NCc4ccccn4)c3C2=O)CC1	-1	19	1	0.42	0.68	-2.5*	500*	247
CCOC(=O)Cc1nc2ccccc2[nH]1	2	.	9	0.0063	0.43	-4.1*	656	169
O=C1CN(C(=O)CSc2nnc(C3CC3)n2-c2ccccc2)c2ccccc2N1	.	-11	.	.	.	.	.	.
CCC(c1nnnn1Cc1ccco1)N(Cc1ccccc1OC)Cc1cc2cc(C)ccc2[nH]c1=O (stereo unspecified)	21	50	2	0.8	0.65	-2.2*	590	201
